High-throughput results from PubChem BioAssay.
Compounds with a hit are over-represented: about 12% of the library has one in this group of screens.
KCC2 mod: modulators of human KCC2 chloride dependent transport | B-score of Tl+ flux slope (higher = more flux/activation; lower = inhibition) at 10 µM | KCC2 cells, thallium flux FluoZin-2 fluorescence | Q9H2X9 | 190,000 tested, 2.2% active;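 active = thallium flux slope and its plate-corrected score both differing from the plate sample mean at a set confidence after two filtering rounds, in either direction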;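 also: slope of fluorescence scaled to starting intensity during 10 to 20 s after thallium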
ROMK mod: modulators of human ROMK potassium channel; P48048; Tet-inducible ROMK, thallium flux fluorescence; actives lie on both sides; B-score at 10 µM; 130,000 tested, 2% active; AID 1918;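 active = signal ratio slope over the read window, or its plate-corrected B-score, at least 3 SD from the plate mean, either direction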;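 also: B-score of the F/F0 ratio slope over 7 to 12 s after thallium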
Target sequence (P48048 whole entry, looked up): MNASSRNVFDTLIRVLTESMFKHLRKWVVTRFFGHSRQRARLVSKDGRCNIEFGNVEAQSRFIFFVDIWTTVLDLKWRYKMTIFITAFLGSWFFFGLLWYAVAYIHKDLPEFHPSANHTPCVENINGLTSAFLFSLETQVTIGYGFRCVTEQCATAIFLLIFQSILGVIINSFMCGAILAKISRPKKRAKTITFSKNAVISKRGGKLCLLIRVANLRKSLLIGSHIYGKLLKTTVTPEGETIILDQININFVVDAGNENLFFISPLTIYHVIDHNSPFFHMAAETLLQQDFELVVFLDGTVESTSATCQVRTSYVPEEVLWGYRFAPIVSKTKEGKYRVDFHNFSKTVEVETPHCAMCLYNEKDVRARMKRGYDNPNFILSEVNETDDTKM
WT yeast gro inh: growth inhibition of WT yeast, mitochondrial fusion screen | mitochondrial fusion phenotypic screen, WT strain | inhibition, % at 10 µM | 190,000 tested, 2.1% active; in the data active = inhibition above about 58%; tested in S. cerevisiae
L major viab: Leishmania major promastigote growth inhibition; Leishmania major promastigotes, resazurin fluorescence viability; 200,000 tested, 9% active; inhibition, % at 10 µM; in the data active = inhibition above about 50%;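 also: promastigotes grown with compound for 44 hours at 28 °C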
Diaph act CS: counter-screen for diaphorase-based assays: diaphorase activators and chemical reducers; AID 1229; activation factor at 20 µM; Diaphorase/resazurin coupled assay, resorufin fluorescence, 16 min; hits give high values; 1 = vehicle wells, 0 = NADH-free wells; 190,000 tested, 0.005% active;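 active = diaphorase activity raised at least twofold by the compound at 20 µM; inactive = activation factor below 2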
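System – purified diaphorase enzyme from Clostridium kluyveri · Input – enzyme 0.07 U/mL final · Also added – final NADH 0.114 mM, resazurin 0.1 mM · Measured by – fluorescence of resorufin, 544 nm excitation, 590 nm emission · Timing – 16 min enzyme reaction, ambient temperature · Measure – resorufin increase flagging diaphorase activators or reducers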
Diaphorase inh: diaphorase inhibition or chemical oxidation counter-screen | diaphorase resazurin-to-resorufin fluorescence, NADH, 16 min; bacterial (C. kluyveri) enzyme, not human | inhibition, % at 20 µM | 190,000 tested, 0.69% active | AID 1217;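 active = primary screen inhibition at 20 µM above a set limit, cut at about 50% in these data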;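 also: plate controls were DMSO with full reaction for no effect and wells lacking NADH for full effect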
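Test system: diaphorase enzyme from Clostridium kluyveri; amount: diaphorase at 0.14 U/mL in enzyme working solution; detection: fluorescence of resorufin formed from resazurin, Ex 544/Em 590 nm; times: reaction incubation of 16 min at room temperature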
Starred values were filed as active, the others as inactive; · = no result shown.

SMILES	KCC2 mod	ROMK mod	WT yeast gro inh	L major viab	Diaph act CS	Diaphorase inh
Cc1ccc(NC(=O)Nc2ccc(C(=O)N3CCOCC3)cc2)cc1	·	1.2	-12	-2	1	3
CCCc1cc(=O)[nH]c(-n2[nH]c3c(c2=O)CCCC3)n1	·	·	-3	94*	0.9	15
Cc1ccc([N+](=O)[O-])c(OCCN2CCC(Cc3ccccc3)CC2)c1	-2.3	-0.26	-9	94*	0.9	15
Cc1ccc(C(=O)N2CCc3ccccc32)o1	-2.1	-0.51	7	7	1	-2
CCOc1cc(CNCCCN2CCOCC2)ccc1OCC(=O)Nc1cccc2ccccc12	·	·	-8	100*	0.9	6
Cc1ccc(OCc2csc(N)n2)cc1	0.66	-0.15	2	-3	0.9	13
CC(=O)c1ccc(NC(=O)c2ccc(C)c(Br)c2)cc1	0.29	0.049	-22	-8	0.1	94*
CC(CCc1ccccc1)NC(=O)CSc1cccc[n+]1[O-] (stereo not given)	0.04	0.33	-6	-8	0.8	18
Cc1cc(Oc2cnn(C(C)(C)C)c(=O)c2Cl)cc(C(C)C)c1	·	·	67*	10	0.8	16
CCN1CCN(c2ccc(NC(=O)CCc3c(C)nc4c(-c5ccccc5)c(C)nn4c3C)cc2)CC1	-0.0089	·	-7	100*	0.7	26
COc1ccc(CCNC(=O)c2cc(-c3ccncc3)nc3c(Cl)cccc23)cc1OC	-0.83	0.54	1	51*	0.8	16
CN1CCN(c2nc(-c3ccccc3)c3cc(Cl)ccc3n2)CC1	0.3	·	38	86*	1	-5
COc1ccc(N2CCN(C(=O)CNS(=O)(=O)c3ccc(C)cc3)CC2)cc1	0.048	0.5	-4	2	1	3
COc1cccc(NC(=O)Nc2nnc(N3C(C)CCCC3C)s2)c1 (stereo not given)	1.2	·	·	·	·	·
O=C(O)C1CCC(CNCc2ccccc2Cl)CC1 (stereo not given)	0.039	·	-27	-11	1	0
COc1ccc(-c2csc3nc(-c4ccccc4)oc(=O)c23)cc1OC	-0.29	-0.2	34	-3	·	·
Cc1ccc2c(c1)C1NC(=S)NC(C)(O2)C1C(=O)Nc1ccc(Cl)cc1 (stereo not given)	-2.7	-1.2	0	10	1	5
Nc1ncnc2c1nc(SCCO)n2Cc1ccccc1	0.63	0.045	2	1	1.1	-13
S=C(Nc1ccc(Oc2ccccc2)cc1)NC1CCCCC1	-0.19	·	61*	16	1	4
CC(=O)Nc1ccc(NC(=O)COC(=O)c2ccccn2)cc1	-0.92	-0.39	-3	-4	1	3
Cc1c(Nc2cc(N3CCCCCC3)c3nonc3c2[N+](=O)[O-])c(=O)n(-c2ccccc2)n1C	·	-0.7	1	12	0.5	51*
CCCc1nc(NCc2ccncc2)c2nnn(Cc3ccccc3F)c2n1	0.24	·	18	57*	0.9	11
COCc1cc(C)nc(OCC(=O)N/N=C\c2cc(C)n(-c3cccc(C(F)(F)F)c3)c2C)c1C#N	0.47	-0.03	-8	4	0.8	22
Cc1cc(C(=O)c2ccccc2)c(NC(=O)CN2CCOCC2)s1	0.85	·	-14	32	0.8	23
CC1CCCCN1CC(=O)Nc1ccc(Oc2ccccc2)cc1 (stereo not given)	-1.1	·	1	96*	0.9	6
SMILES	KCC2 mod	ROMK mod	WT yeast gro inh	L major viab	Diaph act CS	Diaphorase inh
CCCCOC(=O)c1ccc(NC(=O)c2nn(C)cc2Br)cc1	-0.66	-0.1	60*	3	0.8	18
Cc1cc(-c2nc3c4c5c(sc4[nH]c(=O)n3n2)CCC5)c(C)o1	-1.1	·	3	-1	0.4	57*
O=C(N1CCN(c2cccc(Cl)c2)CC1)C1(S(=O)(=O)c2ccc(Cl)cc2)CC1	-1.3	·	11	99*	1	0
COc1cc(CNCCN2CCOCC2)ccc1OCc1cccc(Cl)c1	-0.59	-1.1	-4	95*	0.9	7
CC(C)N=c1scc(-c2ccco2)n1/N=C/c1ccc(O)c(O)c1	-1.9	·	6	99*	0.4	59*
Cc1ccc2c(c1)c1c3n2CCCN(Cc2ccccc2)C3CCC1 (stereo not given)	·	0.51	81*	25	0.7	27
CCCc1[nH]nc2c1C(c1ccsc1)C(C#N)=C(N)O2 (stereo not given)	-3.1	-0.084	1	31	1	1
CC(C)c1ccc(C2C(C#N)=C(N)N3C(=C2C#N)Sc2ccccc23)cc1 (stereo not given)	0.27	·	0	9	0.9	6
N#C/C(=C\c1ccc(-c2ccc(F)cc2)o1)C(=O)Nc1nc(-c2cccs2)cs1	1.3	·	2	3	0.9	6
N/C(Cc1ccc(Cl)cc1Cl)=N\OC(=O)c1ccccc1F	-1.4	0.7	97*	0	0.8	21
COc1ccc(CNCCc2ccc(Cl)cc2)cc1OCc1ccccc1	0.56	-1.2	82*	96*	1	0
Cc1ccc(C(=O)NC(=S)Nc2cc(-c3nc4ccccc4s3)ccc2C)cc1	0.34	·	-14	-6	0.9	5
CCOCc1[nH]c(=S)[nH]c(=O)c1Cc1ccc(OCC)cc1	0.34	0.8	-6	-6	·	·
O=C(CSc1nnc(COc2ccc(Cl)cc2)o1)N1c2ccccc2CCc2ccccc21	0.48	·	1	67*	0.8	19
O=[N+]([O-])c1cc(Br)c(O)c(C=Nc2ccc(N3CCOCC3)cc2)c1	-2.1	0.62	-27	3	0.9	6
CCOC(=O)N1CCN(C(=O)/C=C/c2c(C)nn(-c3ccc(F)cc3)c2Cl)CC1	-2.7	·	7	13	0.9	6
O=[N+]([O-])c1cccnc1N1CCC(c2cc(-c3ccc(Cl)cc3Cl)n[nH]2)CC1	0.91	-0.35	65*	12	0.7	32
Cc1ccc2nc(N(CCN(C)C)C(=O)/C=C/c3cccs3)sc2c1	0.31	·	30	83*	1	4
Cc1ccc(CNc2oc(-c3ccco3)nc2S(=O)(=O)c2ccccc2)cc1	-0.82	-0.85	63*	36	0.8	19
NC(=O)CC(NC(=O)Cc1cccc2ccccc12)c1ccc(NCCc2ccccc2F)c([N+](=O)[O-])c1 (stereo not given)	0.51	·	·	·	·	·
COC(=O)CSc1nc2cc3c(cc2cc1C)OCO3	-0.094	·	70*	11	·	·
COC(=O)c1ccccc1NC(=O)Cn1c(=O)n(Cc2ccccc2)c(=O)c2c(C)c(C)sc21	0.028	·	18	89*	1.1	-7
CCc1ccc(-c2cc(-c3n[nH]c(=S)n3CC)c3ccccc3n2)cc1	2.4	0.71	-3	12	0.8	17
